The source made the active and inactive calls. No cut-off for these calls is given here.
Assays:
[1] = Phototoxicity against rat Sarcoma M1 cells implanted in rat assessed as volume of tumor parenchyma at 2.5 mg/kg, ip administered as single dose on day 11 after inoculation followed by 300 J/cm2 irradiation after 2.5 to 3 hrs measured on day 1 post photodynamic therapy by hematoxylin and eosin staining based assay (reference value: 69 +/- 6%); type: functional
Outline: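 Rat M1 sarcoma was implanted subcutaneously in the left thigh, with randomisation on day 10. A single 2.5 mg/kg ip dose was given on day 11, then 810 nm laser (0.51 W/cm2, 300 J/cm2, 10 min) after 2.5−3 h. Tumours were sectioned on days 1, 3 and 12 after PDT (controls days 12, 14, 23), five animals per point. Parenchyma and necrotic zone volumes were estimated on hematoxylin and eosin staining.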

[2] = Phototoxicity against mouse S37 cells assessed as cell growth inhibition preincubated for 4 hrs with subsequent 10 J/cm2 irradiation followed by incubation in absence of compound for 24 hrs by MTT assay; type: functional; conditions: S37, light or radiation study
Outline: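 S37 cells treated with 0.05–28 μM compound added 24 h after plating. After 0.25–6 h incubation, cells were irradiated with a halogen lamp through a KS-19 filter (720 nm) at 21.0 ± 1.0 mW/cm2, 10 J/cm2, with or without removing the compound. MTT read 24 h later; 50% growth inhibition taken as the value, mean of three tests.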

[3] = (§1) Phototoxicity against rat Sarcoma M1 cells implanted in rat assessed as apoptotic index at 2.5 mg/kg, ip administered as single dose on day 11 after inoculation followed by 300 J/cm2 irradiation after 2.5 to 3 hrs measured on day 1 post photodynamic therapy (reference value: 0.29 +/- 0.02 %); type: functional
Outline: (§2)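 Rats with M1 sarcoma implanted subcutaneously in the left thigh were randomized on day 10, 25 per group. Single ip dose of 2.5 mg/kg on day 11; laser irradiation 2.5–3 h later at 810 nm, 0.51 W/cm2, 300 J/cm2, 10 min over a 1.5 cm field. Five rats sampled per time point for H&E histology, PCNA immunohistochemistry (1:200) and tumor volume. Untreated controls; Student's test, p < 0.05.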

[4] = Drug uptake in kidney tumor of F1 mouse implanted with mouse S37 cells assessed as normalized fluorescence at 2.5 mg/kg, iv measured after 24 hrs post injection in presence of He-Ne laser radiation by local fluorescence spectroscopic analysis; type: ADME, organism-based; conditions: in vivo
Outline: (§3)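 Single iv dose of 2.5 mg/kg given to F1 mice bearing S37 sarcoma. Skin, muscle, liver, kidney, spleen and tumor taken from three animals each at 0.25, 0.5, 2, 4 and 24 h and read ex vivo by contact local fluorescence spectroscopy. He–Ne 632.8 nm excitation; 640–900 nm integral normalized to backscattered laser signal (FN).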

[5] = Phototoxicity against mouse S37 cells implanted in F1 mouse assessed as tumor growth inhibition at 5 mg/kg, iv preincubated for 30 mins with subsequent 150 J/cm2 irradiation measured on day 15 post irradiation relative to control; type: functional; conditions: S37, light or radiation study, read-out: TGI
Outline: (§4)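 S37 sarcoma mice treated on day 7 of tumor growth with compound iv; tumors 140–160 mm3 beforehand, droperidol 0.25 mg ip as anesthetic. LED irradiation at 800 ± 21 nm, 100 mW/cm2, 150 J/cm2, given 15 or 30 min after dosing. Controls got iv 0.9% NaCl. Volume = d1×d2×d3×0.52; TGI = […]×100%.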

[6] = as §1, with “volume of PCNA-positive cells in tumor parenchyma” for “apoptotic index”, “71” for “0.29”, “3” for “0.02”; type: functional; outline: as §2
[7] = (§5) Phototoxicity against rat Sarcoma M1 cells implanted in rat assessed as volume of PCNA-positive cells in tumor parenchyma at 2.5 mg/kg, ip administered as single dose on day 11 after inoculation followed by 300 J/cm2 irradiation after 2.5 to 3 hrs measured on day 3 post photodynamic therapy (reference value: 81 +/- 3%); type: functional
Outline: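 Female rats bearing subcutaneous M1 sarcoma in the left thigh were randomised on day 10. They received 2.5 mg/kg ip on day 11. Laser irradiation (810 nm, 0.51 W/cm2, 300 J/cm2, 1.5 cm field, 10 min) followed 2.5−3 h later. PCNA-positive parenchyma was scored by immunohistochemistry (mouse anti-PCNA PC10, 1:200, biotin−extravidin−peroxidase) on post-PDT days 1, 3 and 12, with five animals per time point.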

[8] = test system: Sarcoma M1; test: Phototoxicity against rat Sarcoma M1 cells implanted in rat assessed as deposition of fragments of proliferated tumor parenchyma at 2.5 mg/kg, ip administered as single dose on day 11 post inoculation followed by 300 J/cm2 irradiation after 2.5 to 3 hrs measured on day 2 post photodynamic therapy; type: functional, organism-based
[9] = as §5, with “day 12” for “day 3”, “value: 72” for “value: 81”, “+/- 5%)” for “+/- 3%)”; type: functional; outline: as §2
[10] = Phototoxicity against mouse S37 cells implanted in F1 mouse assessed as tumor growth inhibition at 2.5 mg/kg, iv preincubated for 15 mins with subsequent 150 J/cm2 irradiation measured on day 11 post irradiation relative to control; type: functional; conditions: S37, light or radiation study, read-out: TGI; outline: as §4
[11] = Phototoxicity against mouse S37 cells implanted in F1 mouse assessed as tumor growth inhibition at 2.5 mg/kg, iv preincubated for 15 mins with subsequent 150 J/cm2 irradiation measured on day 15 post irradiation relative to control; type: functional; conditions: S37, light or radiation study, read-out: TGI; outline: as §4
[12] = Drug uptake in skin tumor of F1 mouse implanted with mouse S37 cells assessed as normalized fluorescence at 2.5 mg/kg, iv measured after 15 mins post injection in presence of He-Ne laser radiation by local fluorescence spectroscopic analysis; type: ADME, organism-based; conditions: in vivo, 0.25 h
Outline: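 S37 sarcoma-bearing immunocompetent F1 mice (18−22 g) given PS 2.5 mg/kg iv. Animals sacrificed at 0.25, 0.5, 2, 4 and 24 h, with three animals per time point. Skin, tumor and organ samples were read ex vivo by contact local fluorescence spectroscopy under He−Ne 632.8 nm excitation. Integrated 640−900 nm emission was normalized to the backscattered laser signal to give FN.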

[13] = Drug uptake in spleen tumor of F1 mouse implanted with mouse S37 cells assessed as normalized fluorescence at 2.5 mg/kg, iv measured after 24 hrs post injection in presence of He-Ne laser radiation by local fluorescence spectroscopic analysis; type: ADME, organism-based; conditions: in vivo; outline: as §3
[14] = Phototoxicity against mouse S37 cells implanted in F1 mouse assessed as tumor growth inhibition at 2.5 mg/kg, iv preincubated for 15 mins with subsequent 150 J/cm2 irradiation measured on day 20 post irradiation relative to control; type: functional; conditions: S37, light or radiation study, read-out: TGI; outline: as §4
[15] = Phototoxicity against mouse S37 cells implanted in F1 mouse assessed as tumor growth inhibition at 5 mg/kg, iv preincubated for 15 mins with subsequent 150 J/cm2 irradiation measured on day 18 post irradiation relative to control; type: functional; conditions: S37, light or radiation study, read-out: TGI; outline: as §4
[16] = Phototoxicity against mouse S37 cells implanted in F1 mouse assessed as tumor growth inhibition at 2.5 mg/kg, iv preincubated for 15 mins with subsequent 150 J/cm2 irradiation measured on day 8 post irradiation relative to control; type: functional; conditions: S37, light or radiation study, read-out: TGI; outline: as §4
[17] = Pro-oxidant activity in 1% cremophor EL or rose Bengal assessed as singlet oxygen radical generation by measuring photo-induced fading of 4-nitroso-N,N-dimethylaniline at 6.1 uM in presence of laser radiation and histidine measured every 5 to 10 mins in presence of singlet oxygen quencher NaN3 by absorption spectroscopy; type: functional
[18] = Phototoxicity against mouse S37 cells implanted in F1 mouse assessed as tumor growth inhibition at 2.5 mg/kg, iv preincubated for 15 mins with subsequent 150 J/cm2 irradiation measured on day 18 post irradiation relative to control; type: functional; conditions: S37, light or radiation study, read-out: TGI; outline: as §4

SMILES | Activity [1] | CC50 [2] | Activity [3] | Drug uptake [4] | inhibition in vivo at 5 mg/kg [5] | Activity [6] | Activity [7] | Activity [8] | Activity [9] | inhibition in vivo at 2.5 mg/kg [10] | inhibition in vivo at 2.5 mg/kg [11] | Flu intensity [12] | Drug uptake [13] | inhibition in vivo at 2.5 mg/kg [14] | inhibition in vivo at 5 mg/kg [15] | inhibition in vivo at 2.5 mg/kg [16] | Activity [17] | inhibition in vivo at 2.5 mg/kg [18]
CCCO/N=C(\C)c1c(C)c2cc3nc(c4c5[nH]c(cc6nc(cc1[nH]2)[C@@H](C)[C@@H]6CC)c(C)c5C(=O)N(OCCC)C4=O)[C@H](CCC(=O)NCCSSCCNC(=O)CC[C@@H]1c2nc(cc4[nH]c(cc5nc(cc6[nH]c7c2C(=O)N(OCCC)C(=O)c7c6C)[C@H](CC)[C@H]5C)c(/C(C)=N/OCCC)c4C)[C@H]1C)[C@H]3C | 39% | 50 nM | 0.39% | Active | 100% | 26% | 38% | Active | 39% | – | – | – | – | – | – | – | – | –
CCCO/N=C(\C)c1c(C)c2cc3nc(c4c5[nH]c(cc6nc(cc1[nH]2)[C@H](C)[C@H]6CC)c(C)c5C(=O)N(OCCC)C4=O)[C@@H](CCC(=O)OC)[C@@H]3C | – | – | – | – | – | – | – | – | – | 100% | 100% | 2.2 RU | Active | 100% | 100% | 100% | inactive | 100%

Reference: ChEMBL document CHEMBL4024769, “Synthesis and Investigation of Photophysical and Biological Properties of Novel S-Containing Bacteriopurpurinimides” (J Med Chem, 2017)
